In ChEMBL document CHEMBL1811869, “Tigliane-type diterpenoid glycosides from Euphorbia fischeriana” (J Nat Prod, 2011):

What was measured:
[1] = Therapeutic index, ratio of CC50 for C8166 cells to EC50 for Human immunodeficiency virus 1; format: cell-based; conditions: read-out: Ratio CC50/EC50
[2] = tested on: Human immunodeficiency virus 1; assay: Antiviral activity against Human immunodeficiency virus 1 infected in human C8166 cells assessed as inhibition of virus-induced cytopathic effect; format: functional, organism-based; conditions: Human immunodeficiency virus 1, C8166
In short: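 HIV-1 cytopathic-effect inhibition assay in C8166 cells, with EC50 derived. Zidovudine (AZT) run as the positive-control drug.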

[3] = Cytotoxicity against human C8166 cells by MTT assay; format: cell-based
In short: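 C8166 cell viability read by MTT method, with CC50 derived.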

Row | SMILES | selectivity ratio [1] | EC50 [2] [nM] | CC50 [3] [nM]
1 | CC(=O)OCC1=C[C@H]2[C@@H]3C(C)(C)[C@]3(OC(C)=O)C[C@@H](C)[C@]2(O)[C@@H]2C=C(C)C(=O)[C@@]2(O)C1 | > 367 | 0.3 | 110
2 | CC(=O)O[C@@]12C[C@@H](C)[C@@]3(O)[C@@H](C=C(CO[C@@H]4O[C@H](CO)[C@@H](O)[C@H](O)[C@H]4O)C[C@]4(O)C(=O)C(C)=C[C@@H]34)[C@@H]1C2(C)C [FISCHEROSIDES A] | > 2.12 | 170 | > 360
3 | CC(=O)O[C@@]12C[C@@H](C)[C@@]3(O)[C@@H](C=C(CO[C@@H]4O[C@H](COC(=O)c5cc(O)c(O)c(O)c5)[C@@H](O)[C@H](O)[C@H]4O)C[C@]4(O)C(=O)C(C)=C[C@@H]34)[C@@H]1C2(C)C [FISCHEROSIDES B] | > 4 | 70 | > 280
4 | CC(=O)O[C@@]12[C@H](O)[C@@H](C)[C@@]3(O)[C@@H](C=C(CO[C@@H]4O[C@H](CO)[C@@H](O)[C@H](O)[C@H]4O)C[C@]4(O)C(=O)C(C)=C[C@@H]34)[C@@H]1C2(C)C [FISCHEROSIDES C] | > 17.5 | 20 | > 350
5 | CC(=O)O[C@@]12C[C@@H](C)[C@@]3(O)[C@@H](C=C(CO)C[C@]4(O)C(=O)C(C)=C[C@@H]34)[C@@H]1C2(C)C [PROSTRATIN] | > 8500 | 0.06 | > 510
6 | Cc1cn([C@H]2C[C@H](N=[N+]=[N-])[C@@H](CO)O2)c(=O)[nH]c1=O [ZIDOVUDINE] | 1.02e+06 | – | 4070
